What all share (type): functional, organism-based
For test [1], the system named is Human immunodeficiency virus 1. The experiment in a line: Antiviral activity against HIV1 isolate with RT K103N-G190A mutation. In a few lines: (§1)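 VSV-G-pseudotyped pNL4-3.Luc.R−E− molecular clones carrying the RT mutations, single-round infection of HeLa-JC53 cells (15,000/well) at MOI 0.03. Compounds serially diluted 1:4 in DMSO then in phenol red-free DMEM with 2% FBS, final DMSO 0.2%. Incubated 48 h at 37°C, 5% CO2. Luciferase read-out by chemiluminescence gives the EC50. Fold change is relative to wt virus, mean of two tests.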

Test [2] has as its system Human immunodeficiency virus 1. Put plainly: Antiviral activity against wild type HIV1 NL4-3 in Hela-JC53 cells after 48 hrs. The following applies: Human immunodeficiency virus 1, NL4-3, Hela-JC53, 48 h. In a few lines:
(§2)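 Single-round assay in HeLa-JC53 cells (15,000/well) using VSV-G-pseudotyped pNL4-3.Luc.R−E−-derived virus at MOI 0.03. Compounds serially diluted 1:4 in DMSO then medium (2% FBS; final DMSO 0.2%). Incubated 48 h at 37°C in 5% CO2. Luciferase chemiluminescence read-out; EC50 determined.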

For test [3], the system named is Human immunodeficiency virus 1. Put plainly: Inhibition of wild type clade B HIV1 NL4-3. A digest of the protocol: as §2
Test [4] relates to Human immunodeficiency virus 1. The experiment in a line: Antiviral activity against HIV1 isolate with RT K103N mutation. In a few lines: as §1
Test [5] relates to Human immunodeficiency virus 1. The experiment in a line: Antiviral activity against HIV1 NL4-3 with Y188L mutation in Hela-JC53 cells after 48 hrs. The conditions noted are these: Human immunodeficiency virus 1, NL4-3, Hela-JC53, 48 h. A digest of the protocol:
(§3)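 VSV-G-pseudotyped Y188L NL4-3.Luci.R−E− virus (MOI 0.03) infecting HeLa-JC53 cells (1.5 × 10^4) in phenol red-free DMEM with 2% FBS. Serially diluted compound was added, then heat-inactivated human serum at final 0, 5, 10, 20, 30, 40 or 50%. Cultures ran 48 h at 37°C in 5% CO2, read by Bright-Glo luciferase chemiluminescence. EC50 was taken by nonlinear regression.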

In test [6] the test system is Human immunodeficiency virus 1. The experiment in a line: Antiviral activity against HIV1 isolate with RT V106I mutation. In a few lines: as §1
Test [7] deals with Human immunodeficiency virus 1. Put plainly: Antiviral activity against HIV1 isolate with RT G190A mutation. A digest of the protocol:
as §1

Test [8] concerns Human immunodeficiency virus 1. The experiment in a line: Antiviral activity against HIV1 NL4-3 with Y188L mutation in Hela-JC53 cells in the presence of 50% human serum after 48 hrs. The following applies: Human immunodeficiency virus 1, NL4-3, Hela-JC53, 48 h. In a few lines:
as §3

The structures appear in SMILES notation. Active and inactive are the calls of the source. No cut-off for these calls is given here.

Experimental findings from ChEMBL document CHEMBL1142195, “A novel nonnucleoside analogue that inhibits human immunodeficiency virus type 1 isolates resistant to current nonnucleoside reverse transcriptase inhibitors” (Antimicrob Agents Chemother, 2007) are described below.

In the case of `NS(=O)(=O)c1ccc(NC(=O)CSc2nnc(Br)n2-c2ccc(C3CC3)c3ccccc23)c(Cl)c1`, the EC50 (in general, the concentration that produces a half-maximal response) in test [1] was 0.32 nM; in test [2], 0.6 nM; in test [4] it was 0.09 nM; in test [5] it was 3.7 nM; in test [6], 0.09 nM; in test [7], 0.19 nM. Moreover, the EC50 in test [8] was 79.9 nM. In addition, the result in test [3] was Active.
